# Assay results published in ChEMBL document CHEMBL1157855, “Synthesis and biological activity of n-butylphthalide derivatives” (Eur J Med Chem, 2010).
# Columns and labels:
# Aorta [1] = test: Vasorelaxant activity in rat thoracic aorta assessed as relaxation of resting tension
# Aorta [2] = test: Vasorelaxant activity in rat thoracic aorta assessed as inhibition of norepinephrine-induced contractions Ca2+-free medium; assay type: functional, tissue-based
# [3] = Toxicity in ip dosed mouse; assay type: organism-based; settings: in vivo
# Outline: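 Acute toxicity test in mice with test article given by intraperitoneal injection; read-out was the LD50 (mg/kg).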
SMILES,Activity (Aorta [1]),IC50 (Aorta [2]),LD50 [3],inhibition (Aorta [2])
CCCCC1OC(=O)c2ccc(Cl)cc21 (stereo not given),Dose-dependent effect,,,
CCCCC1OC(=O)c2ccccc21 (stereo not drawn) [RAC-3-N-BUTYLPHTHALIDE],,130 µM,751 mg/kg,
CCCCC1OC(=O)c2ccc(Br)cc21 (stereo not given),Dose-dependent effect,,,
CCCCC1OC(=O)c2cc(Br)ccc21 (stereo not given),,107 µM,> 1000 mg/kg,Dose-dependent effect
CCCCC1OC(=O)c2cc(F)ccc21 (stereo not given),,132 µM,593 mg/kg,Dose-dependent effect
